Results gathered from unrelated publications.
Protocols differ between the studies behind these lines.
ADORA3: Adenosine receptor A3 (ADORA3, Homo sapiens, UniProt P0DMS8)
DRD2: D(2) dopamine receptor (DRD2, Homo sapiens, UniProt P14416)
Liver carboxylesterase: Liver carboxylesterase (Sus scrofa, UniProt Q29550)

| Compound | target | assay | setting | Ki |
| --- | --- | --- | --- | --- |
| CCNC(=O)[C@H]1O[C@@H](n2cnc3c(N)nc(NN=CC4CCC=CO4)nc32)[C@H](O)[C@@H]1O (stereo partly shown) | ADORA3 | ligand displacement, radioligand | – | 0.00632 µM |
| NCCCC[C@H](NC(=O)[C@@H]1CCCN1C(=O)[C@@H]1CSSC[C@H](N)C(=O)N[C@@H](Cc2ccc(O)cc2)C(=O)N[C@@H](Cc2ccccc2)C(=O)N[C@@H](CCC(N)=O)C(=O)N[C@@H](CC(N)=O)C(=O)N1)C(=O)NCC(N)=O | Vasopressin V2 receptor (AVPR2, Homo sapiens, UniProt P30518) | ligand displacement, radioligand | cell membranes | 0.01 µM |
| CCCC(C)N1CCCn2c1nc1c2c(=O)n(C)c(=O)n1C (stereo not shown) | ADORA3 | ligand displacement, radioligand | cell membranes | > 10 µM |
| CNC(=O)[C@@]12C[C@@H]1[C@@H](n1cnc3c(NCc4cn(-c5ccc(F)c(N)c5)nn4)nc(Cl)nc31)[C@H](O)[C@@H]2O | ADORA3 | ligand displacement, radioligand | cell membranes | 0.0226 µM |
| COc1cccc(CCC2=NCCN2CCc2ccccc2)c1 | DRD2 | ligand displacement, radioligand | – | > 10 µM |
| CCCCN1CCC(COC(=O)c2ccc(N)c(OCF)c2)CC1 | 5-hydroxytryptamine receptor 1E (HTR1E, Homo sapiens, UniProt P28566) | cell-free assay, radioligand | – | > 10 µM |
| CCCC[C@H](NC(=O)[C@H](CO)NC(=O)[C@H](Cc1ccc(O)cc1)NC(=O)[C@H](CO)NC(C)=O)C(=O)N[C@@H](CCC(=O)O)C(=O)N[C@@H](Cc1c[nH]cn1)C(=O)N[C@@H](C)C(=O)N[C@@H](CCCNC(=N)N)C(=O)N[C@@H](Cc1c[nH]c2ccccc12)C(=O)NCC(=O)N[C@@H](CCCCN)C(=O)N1CCC[C@H]1C(=O)N[C@H](C(=O)NCC(=O)N[C@@H](CCCCN)C(=O)N[C@@H](CCCCN)C(=O)N[C@@H](CCCNC(=N)N)C(N)=O)C(C)C | Melanocortin receptor 3 (MC3R, Homo sapiens, UniProt P41968) | ligand displacement in cells, radioligand | – | > 1 µM |
| CC[C@H](C)[C@H](NC(=O)CN)C(=O)N[C@H](C(=O)N[C@@H](CC(N)=O)C(=O)N[C@H](C(=O)N[C@@H](CC(C)C)C(=O)N[C@@H](CCC(N)=O)C(=O)N[C@@H](CCCCN)C(=O)N[C@@H](Cc1ccc(O)cc1)C(=O)N[C@@H](Cc1ccc(O)cc1)C(=O)N[C@@H](CO)C(=O)N[C@@H](CCCNC(=N)N)C(=O)N[C@H](C(=O)N[C@@H](CCCNC(=N)N)C(=O)NCC(=O)NCC(=O)N[C@@H](CCCNC(=N)N)C(=O)N[C@H]1CSSC[C@@H](C(=O)N[C@@H](CO)C(=O)N[C@H](C(=O)N[C@@H](CCCNC(=N)N)C(=O)NCC(=O)N[C@@H](CCCNC(=N)N)C(=O)N[C@@H](CCCCN)C(=O)N[C@@H](CO)C(=O)N[C@@H](CO)C(=O)N[C@@H](CCCNC(=N)N)C(=O)N[C@@H](CCCNC(=N)N)C(=O)N[C@@H](CCCCN)C(=O)N[C@@H](CCCCN)C(N)=O)[C@@H](C)O)NC(=O)[C@H](CCCCN)NC(=O)CNC(=O)[C@H]([C@@H](C)CC)NC(=O)[C@H](CCC(N)=O)NC(=O)[C@H](CCC(=O)O)NC(=O)[C@H](CCC(=O)O)NC(=O)[C@H](CCCCN)NC(=O)[C@@H]2CCCN2C(=O)[C@H](CC(C)C)NC(=O)[C@H](CO)NC(=O)[C@H](CO)NC(=O)[C@H](CC(C)C)NC(=O)[C@H](C(C)C)NC(=O)[C@H](C)NC1=O)C(C)C)[C@@H](C)O)[C@@H](C)CC | Melanocyte-stimulating hormone receptor (MC1R, Homo sapiens, UniProt Q01726) | ligand displacement in cells | – | 0.373 µM |
| CC(C)CN1CCCn2c1nc1c2c(=O)n(C)c(=O)n1C | ADORA3 | ligand displacement, radioligand | cell membranes | > 10 µM |
| CCCCC[C@H](O)/C=C/C1=C(CCCCCCC(=O)O)C(=O)CC1 | Liver carboxylesterase | enzyme activity, inhibitor, HPLC | pH 7.4 | 16 µM |
| OC[C@H]1OC(O)[C@H](O)[C@@H](O)[C@H]1O (stereo partly shown) | Alpha-galactosidase A (GLA, Homo sapiens, UniProt P06280) | enzyme activity, inhibitor | – | 16000 µM |
| CCCCN1CCCn2c1nc1c2c(=O)n(C)c(=O)n1C | ADORA3 | ligand displacement, radioligand | cell membranes | > 10 µM |
| CCCCC[C@H](O)/C=C/[C@H]1C=CC(=O)[C@@H]1C/C=C\CCCC(=O)O | Liver carboxylesterase | enzyme activity, inhibitor, HPLC | pH 7.4 | 12 µM |
| CC(C)N1CCCn2c1nc1c2c(=O)n(C)c(=O)n1C | ADORA3 | ligand displacement, radioligand | cell membranes | > 10 µM |
| O=C1c2ccccc2CCCN1CCCCN1CCN(c2ccccn2)CC1 | DRD2 | ligand displacement, radioligand | – | 0.209 µM |
| CCCCC[C@H](O)/C=C/[C@H]1[C@H](O)CC(=O)[C@@H]1C/C=C\CCCC(=O)O | Liver carboxylesterase | enzyme activity, inhibitor, HPLC | pH 7.4 | > 28 µM |
| COC(=O)[C@H](CSC/C=C(\C)CC/C=C(\C)CCC=C(C)C)NC(=O)c1ccc(-c2ccccc2)cc1 | Liver carboxylesterase | enzyme activity, inhibitor, HPLC | – | 190 µM |
| CCCCCCN1CCCn2c1nc1c2c(=O)n(C)c(=O)n1C | ADORA3 | ligand displacement, radioligand | cell membranes | > 10 µM |
| C#CCNc1nc(Cl)nc2c1ncn2[C@H]1[C@H](O)[C@H](O)[C@]2(C(=O)NC)C[C@H]12 | ADORA3 | ligand displacement, radioligand | cell membranes | 0.0015 µM |
